Test results published in the RNAGym collection of RNA variant scans (doi:10.1126/science.aae0568).
Fewer inactive variants are shown than the library holds.

B1: tRNA (parent)
chain: GUUCCGUUGGCGUAAUGGUAACGCGUCUCCCUCCUAAGGAGAAGACUGCGGGUUCGAGUCCCGUACGGAACG

Variants of: B1
Assay: yeast fitness relative to wild type (ratio to wild type); higher = fitter; tRNA-Arg(CCU), competitive growth, 37 C, YPD
Procedure, shortened: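 Variants of the tRNA-Arg(CCU) gene, chemically synthesised with a 3% per-site mutation rate at 69 sites, were placed at the native genomic locus in Saccharomyces cerevisiae. The pooled strains were competed in YPD at 37°C for 24 hours in six parallel replicates. Gene amplicons from the start population and from each end population were read by 100-nucleotide paired-end sequencing. Darwinian fitness relative to wild type came from changes in genotype frequencies; genotypes needed ≥ 100 starting reads, and estimates < 0.5 were set to 0.5.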

Point of comparison: GUUCCGUUGGCGUAAUGGUAACACGUCUCCCUGCUAAGGAGAAGACUGCGGGUUCGAGUCCCAUACGGAACG, yeast fitness 0.594. Against it:
- GUUCCGUUGGCGUAAUGGUAACACGACUCUCUCCUAAGGUGAAAACUGCGGGUUCGAGACCCGUACGGAACG — lower, ≤ 0.5
- GUUCCGUUGGCGUAAUGGUAACACGUCUCCCUCUUAAGGAGAUCACUGCGGGUUCGAGUCCCGUACGGAACG — lower, ≤ 0.5
- GUUCCGUUGGCGUAAUGGUAACACGUCUCCCUCCUAAGGAGAAGACUGCCGGUUCGAGUCCCGUACGGAACG — lower, 0.58
- GUUCCGUUGGCGUAAUGGUAACACGUCUCCCUCCUAAGGAGAAGACUGCAGGUUCGAGUCCCGUACGGAACG — higher, 0.819
- GUUCCGUUGGCGUAAUGGUAACACGUCUCCCUGCUAAGGAGAGGACUGCGGGUUCGAGUCCCGUACGGCACG — lower, ≤ 0.5
- GUUCCGUUGGCGUAAUGGUAACACGUCUCCCUCCGAAGGAGAAGACUGCGGGUUCGAGUCCCGUACGGACCG — lower, ≤ 0.5
- GUUCCGUUGGCGUAAUGGUAACACGUCUCCCUCCUAAGGAGAAGACUGCGGGUUCGAGUACCGUACGGAACG — lower, ≤ 0.5
- GUUCCGUUGGCGUAAUGGUAACACAUCUCCCUCCUAAGGAGAAGACUGCGGGUUCGAGUCCCGUACGGAACG — higher, 0.958
- GUUCCGUUGGCGUAAUGGUAACACGUCCCACUCCUAAGGAGAAGAUUGCGGGUUCGAGUCCCGUACGGAUCG — lower, ≤ 0.5
- GUUCCGUUGGCGUAAUGGUAACACGUCUCCCUCAUAAGGAGAAGACUGCGGCUUCGAGUCCCCUACGGAACG — lower, ≤ 0.5
- GUUCCGUUGGCGUAAUGGUAACACGUCUCCCUCCGAAGGAGAAGACUGCGGGUUCGAAUCCCGUACGGAACG — lower, ≤ 0.5
- GUUCCGUUGGCGUAAUGGUAACACGUCUCCCUGCGAAGGAGAAGACUGCGGGUUCGAGUACUGUACGGAACG — lower, ≤ 0.5
- GUUCCGUUGGCGUAAUGGUAACACGUCUCCCUCCUAAGGAGAAGACUGCGGGUUCGAGUCUCGUACGGAACG — higher, 0.665
- GUUCCGUUGGCGUAAUGGUAACACGUCUCCCUCCUAAGGAGAAGACUGCGGGUUCGAGUCGCGUACGGAACG — higher, 0.714
- GUUCCGUUGGCGUAAUGGUAACACGUCUCCCUCCUAAGGAGAAGACUGCGGGUUCGAGUCACGUACGGAACG — lower, 0.539
- GUUCCGUUGGCGUAAUGGUAACACGUCUCCCCCCUAAGGAGGAGACUGCGGGUGCGAGUCCUGUACGGAACG — lower, ≤ 0.5
- GUUCCGUUGGCGUAAUGGUAACACGUCUCCCUCCUAAGGAGAAGACUGCGGGUUCGAGUCCAGUACGGAACG — lower, 0.516
- GUUCCGUUGGCGUAAUGGUAACACGUCUCCCUCCUAAGGAGAAGACUGGGGGUUCGAGUCCCGUACGGAACG — higher, 0.873
- GUUCCGUUGGCGUAAUGGUAACACGUCUCCCUCCUAAGGAGAAGACUGAGGGUUCGAGUCCCGUACGGAACG — lower, 0.526
- GUUCCGUUGGCGUAAUGGUAACACGUCUCCCUCCAAAGGAGAAGACUGCGGGUUCGAGUCCCGUCCGGAACG — lower, ≤ 0.5
- GUUCCGUUGGCGUAAUGGUAACACGUCUCCCUCCUAAGGAGAAGACUGCGGGUUCGAGUCCCAUGCGGAACG — lower, 0.524
- GUUCCGUUGGCGUAAUGGUAACACGUCUCCCUCCUAAGGAGAAGACUGCGGGUUCGACUCUCGUACGGAACG — lower, 0.554
- GUUCCGUUGGCGUAAUGGUAACACGUCUCCCUCCUAAGGAGAAGACUGCGGGUUCGAGUGCCGUACAGAACG — lower, ≤ 0.5
- GUUCCGUUGGCGUAAUGGUAACACGUCUCCCUCCUAAGGAGAAGACUCCGGGUUCGAGUCCCGUACGGAACG — higher, 0.759
- GUUCCGUUGGCGUAAUGGUAACACGUCUCCCUCGUAAGGAGAAGACUGCGGGUUCGAGUCCCGUACGGAACG — lower, 0.582
- GUUCCGUUGGCGUAAUGGUAACACGUCUCCCUCCUAAGGAGAAGACUGAGGGUUCGAGCCCUGUUCGGAACG — lower, ≤ 0.5
- GUUCCGUUGGCGUAAUGGUAACACGUCUCCCUGCGAAGGAGAAGACUGCGGGUUCGAGUCCCGUACGGAACG — lower, ≤ 0.5
- GUUCCGUUGGCGUAAUGGUAACACGUCUCCCUGCUAAGGAGAAGACUGCGGGUUCGAGUCCCGUACGGAACG — lower, ≤ 0.5
- GUUCCGUUGGCGUAAUGGUAACACGUCUCCCUUCUAAGGAGAAGACUGCGGGUUCGAGUCCCGUACGGAACG — lower, 0.547
- GUUCCGUUGGCGUAAUGGUAACACGUCUCCCUCCUAAGGAGAAGACUGCGGGUUUGAGUCCCCUACGGAACG — lower, ≤ 0.5
- GUUCCGUUGGCGUAAUGGUAACACGUCUCCCUCCUAAAGAGAAGACUGCGGGUUCGAGUCCCGUACGGAACG — higher, 0.643
- GUUCCGUUGGCGUAAUGGUAACACGUCUCCCUCCUAACGAGAAGACUGCGGGUUCGAGUCCCGUACGGAACG — higher, 0.599
- GUUCCGUUGGCGUAAUGGUAACACGUCUCCCUCCUAAGGAGAAGACUGCGGGUUCAAGUCCCGUACGGAACG — higher, 0.924
- GUUCCGUUGGCGUAAUGGUAACACGUCUCCCUCCUAAGGAGAAGACUGCGGGUUCCAGUCCCGUACGGAACG — higher, 0.65
- GUUCCGUUGGCGUAAUGGUAACACGUCUCCCUGCGAAGGAGAAGACUGCGGGUUCGAGUUCGGUACGGUACG — lower, ≤ 0.5
- GUUCCGUUGGCGUAAUGGUAACACGUCUCCCUCCUAAGGAGAAGACUGCGGGUUUGAAUCCCGUACGGAACG — lower, ≤ 0.5
- GUUCCGUUGGCGUAAUGGUAACACGUCUCCCUCCUAAGGAGAAGACUGCGGGUUUGAGUCCCGUACGGAACG — higher, 0.625
- GUUCCGUUGGCGUAAUGGUAACACGUCUCCCUCCUAAGGAGAAGACUGCGGGUUAGAGUCACGUACGGAACG — lower, 0.568
- GUUCCGUUGGCGUAAUGGUAACACGUCUCCCUCCUAAGGAGAAGACUGCGGGUUCGAGUCCCGUACAGAACG — higher, 0.841
- GUUCCGUUGGCGUAAUGGUAACACGUCUCCCUCCUAAGGAGAAGACUGCGGGUUCGAGUCCCGUACCGAACG — higher, 0.86
- GUUCCGUUGGCGUAAUGGUAACACGUCUCCCUCCUAAGGAGAAGAGUGCGGGUUCGAGUCCCGUACGGAACG — higher, 0.683
- GUUCCGUUGGCGUAAUGGUAACACGUCUCCCUGCUAAGGAGAAGACUGCGGGUACCAGUCCCGUACGGAACG — lower, ≤ 0.5
- GUUCCGUUGGCGUAAUGGUAACACCUCUCCCUCCUAAGGAGAAGAGUACGGGUUCGAGUCCCGUAAGGAACG — lower, ≤ 0.5
- GUUCCGUUGGCGUAAUGGUAACACGUCUCCCUCCUAACGCGACGACUGCGGGUUCGAGUCCCGUACGGAACG — lower, ≤ 0.5
- GUUCCGUUGGCGUAAUGGUAACACGUCUCCCUGCUAAGGAGAAGACUGAGGGUGCGAGUCCCGUGCGGAACG — higher, 0.617
- GUUCCGUUGGCGUAAUGGUAACACGUCUCCCUUUUAAGGUGAAGACUGCGGGUUCGAGUCCCGUACGGAACG — lower, ≤ 0.5
- GUUCCGUUGGCGUAAUGGUAACACGUCUCCCUCCUAAGCAGAAGACUGAGGGUUCGAGUCCCGUACGGAACG — lower, ≤ 0.5
- GUUCCGUUGGCGUAAUGGUAACACGUCUCCCUCCUAAGGAGAAGAUUGCGGGUUCGAGCCCCGUACGGAACG — lower, 0.587
- GUUCCGUUGGCGUAAUGGUAACACGUCUCCCUCCUAAGGAGAAGACUGCGGGUUCGAGUCUCGUACAGAACG — lower, 0.525
- GUUCCGUUGGCGUAAUGGUAACACGGCUCCCUCCUAAGGAGAAGACUGCGGGUUCGAGUCUCGUACGGCACG — higher, 0.793
- GUUCCGUUGGCGUAAUGGUAACACGUCUCCCUCCUAAGGAGAAGACUGCGGAUUCGAGUCCCAUACGGAACG — lower, ≤ 0.5
- GUUCCGUUGGCGUAAUGGUAACACGUCUCCCUCCUAAGGACAAGACUGCGGGUUCGAGUCCCGUACGGAACG — higher, 0.803
- GUUCCGUUGGCGUAAUGGUAACACGUCUCCCUCCUAAGCUGAAGACUGCGGGUUCGAGUCCCGUACGAAACG — lower, ≤ 0.5
- GUUCCGUUGGCGUAAUGGUAACACGUCUCCCUGCUAAGGAGAAGAGUGCGGGUUCGAGUCCCGUAAGGAACG — lower, 0.529
- GUUCCGUUGGCGUAAUGGUAACACGUCUCCCUCCUAAACAGAAGACUGCAGGUUCCAGUCCCGUACGGAACG — lower, ≤ 0.5
- GUUCCGUUGGCGUAAUGGUAACACAUCUCCCUCCUAAGGUGAAGACUGCGGGUUCGAGUCUCGUACGGAACG — lower, ≤ 0.5
- GUUCCGUUGGCGUAAUGGUAACACGUCACUCUCCUAAGGCGAAGACUGCGGCUUCGAGUCCCGUACAGAACG — lower, ≤ 0.5
- GUUCCGUUGGCGUAAUGGUAACACGUCUCCCUCCUAAGGAGAAGACUGCGGGUUCGAGUCCCGUACGUAACG — higher, 0.641
- GUUCCGUUGGCGUAAUGGUAACACGUCUCCCUCCUAAGGAGAAGACUGCGGGUUCGAGUCCCGUACGCAACG — higher, 0.746
- GUUCCGUUGGCGUAAUGGUAACACGUCACUCUCCUAAGGUGAAGACUGCGGCUUCGAGUCCCGUACAGAACG — higher, 0.63
- GUUCCGUUGGCGUAAUGGUAACACGUCUCCCUCCUAAGGAGAACACUGCGGGUUCGAGUCGCGUACGGAACG — lower, ≤ 0.5
- GUUCCGUUGGCGUAAUGGUAACACGUCCCACUCCUAAGGAGAAGACUGCGGGUUCGAGUCCCGUACGGAACG — lower, ≤ 0.5
- GUUCCGUUGGCGUAAUGGUAACACGUCUCCCUAGUAAGGAGAAGACUGCGGGUUCGAGUCCCGUACGGAACG — lower, ≤ 0.5
- GUUCCGUUGGCGUAAUGGUAACACGUCUCCCUCCUAAGGAGAAGACUGUGGGUCCGAGUCCCGUACGGAACG — lower, ≤ 0.5
- GUUCCGUUGGCGUAAUGGUAACACGUCUCCCUCCUAAGGAGAAGACUGCGGGUUCGAGUCCCCUACGGAACG — higher, 0.613
- GUUCCGUUGGCGUAAUGGUAACACGUCUCCCUCCUAAAGACAAGACUGCCGGUUGGAGUCCCGUACGGAACG — higher, 0.696
- GUUCCGUUGGCGUAAUGGUAACACGUCUCCCUGCUAAGGAGAAGACUGCAGGUUCGAGUCCCGUACGGAACG — lower, 0.53
- GUUCCGUUGGCGUAAUGGUAACACGUCUCCCCCCUAAGGAGAAGACUGCGGGUUCGAGUCCCGUACGGAACG — higher, 0.628
- GUUCCGUUGGCGUAAUGGUAACACGUCUCCCUCCUAAAGAGAAGACUGCGGGUUCGAGUCCCGUACGGCACG — lower, ≤ 0.5
- GUUCCGUUGGCGUAAUGGUAACACGUCUCCCUGCUAAGGAGACGACUGCGGGUUCGAGUCCCGUACGGAACG — lower, ≤ 0.5
- GUUCCGUUGGCGUAAUGGUAACACGUCUCCCUUCUAAGGAGAAGACUGCGGGUUCGAGUCCCGUACGGUACG — lower, ≤ 0.5
- GUUCCGUUGGCGUAAUGGUAACACGUCUCCCUCCUAAGCAGAAGACUGCGGGUUCGAGUCCCGUACGGUACG — lower, ≤ 0.5
- GUUCCGUUGGCGUAAUGGUAACACGUCUCCCUCCUAAGCGGAAGACUGCGGGUUCGAGUCCCGUACGGAACG — lower, ≤ 0.5
- GUUCCGUUGGCGUAAUGGUAACACGUCUCCCUCCUAAAGAGAAGACUGCGGGUUUGAGUCCCGUACGGAACG — lower, ≤ 0.5
